According to ChEMBL document CHEMBL1154853, “New 1,3-oxazolo[4,5-c]quinoline derivatives: synthesis and evaluation of antibacterial and antituberculosis properties” (2010):
Converted amounts (≈) assume the structure as drawn.

Legend:
Format in all cases: functional
[1] = tested on: Mycobacterium tuberculosis; assay: Antitubercular activity against Mycobacterium tuberculosis H37Rv after 24 hrs by broth microdilution method
Method in brief: (§1)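 M. tuberculosis H37Rv grown in Middlebrook 7H9 with 10% OADC, diluted to McFarland 1, 50 µl added to 150 µl fresh medium. Compounds from 2 mg/mL DMF stocks tested at 1, 10 and 100 µg/mL; DMF-only controls. 7 days at 37 °C, then 0.01% resazurin added with 24 h further incubation. MIC = lowest concentration preventing blue-to-pink change.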

Klebsiella pneumoniae [2] = assay: Antimicrobial activity against Klebsiella pneumoniae at MIC after 3 to 4 days by disc diffusion method
Pseudomonas aeruginosa [3] = assay: Antimicrobial activity against Pseudomonas aeruginosa ATTC 27853 after 16 to 18 hrs by serial dilution method
Method in brief: (§2)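 Tube broth dilution: serial drug dilutions in Mueller Hinton broth, pH adjusted to 5.0 with phosphate buffer. A standardized bacterial suspension was inoculated and incubated 16-18 h at 37 °C. MIC was read as the lowest drug concentration with no visible growth. Ciprofloxacin served as the reference.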

Staphylococcus aureus [4] = assay: Antimicrobial activity against Staphylococcus aureus […] at MIC after 3 to 4 days by disc diffusion method
Escherichia coli [5] = assay: Antimicrobial activity against Escherichia coli […] at MIC after 3 to 4 days by disc diffusion method
Escherichia coli [6] = assay: Antimicrobial activity against Escherichia coli […] after 16 to 18 hrs by serial dilution method; method in brief: as §2
[7] = tested on: Mycobacterium tuberculosis; assay: Antitubercular activity against Mycobacterium tuberculosis H37Rv at MIC after 24 hrs by broth microdilution method; method in brief: as §1
Klebsiella pneumoniae [8] = assay: Antimicrobial activity against Klebsiella pneumoniae after 16 to 18 hrs by serial dilution method; method in brief: as §2
Staphylococcus aureus [9] = assay: Antimicrobial activity against Staphylococcus aureus […] after 16 to 18 hrs by serial dilution method; method in brief: as §2
Pseudomonas aeruginosa [10] = assay: Antimicrobial activity against Pseudomonas aeruginosa ATTC 27853 at MIC after 3 to 4 days by disc diffusion method

SMILES	MIC [1]	diameter of the inhibition zone (DIZ) (Klebsiella pneumoniae [2])	MIC (Pseudomonas aeruginosa [3])	diameter of the inhibition zone (DIZ) (Staphylococcus aureus [4])	diameter of the inhibition zone (DIZ) (Escherichia coli [5])	MIC (Escherichia coli [6])	inhibition (INH) [7]	MIC (Klebsiella pneumoniae [8])	MIC (Staphylococcus aureus [9])	diameter of the inhibition zone (DIZ) (Pseudomonas aeruginosa [10])
Cc1cc(C)cc(Nc2nc3c(-c4ccc(F)cc4)nc4ccccc4c3o2)c1	10 µg/mL (≈ 26.1 µM)	12 mm	12.5 µg/mL (≈ 32.6 µM)	11 mm	24 mm	6.25 µg/mL (≈ 16.3 µM)	95%	12.5 µg/mL (≈ 32.6 µM)	12.5 µg/mL (≈ 32.6 µM)	14 mm
Fc1cccc(-c2nc3ccccc3c3oc(Nc4ccccc4)nc23)c1	10 µg/mL (≈ 28.1 µM)	20 mm	6.25 µg/mL (≈ 17.6 µM)	20 mm	26 mm	6.25 µg/mL (≈ 17.6 µM)	95%	6.25 µg/mL (≈ 17.6 µM)	6.25 µg/mL (≈ 17.6 µM)	22 mm
Fc1ccc(Nc2nc3c(-c4ccc(F)cc4)nc4ccccc4c3o2)cc1	1 µg/mL (≈ 2.68 µM)	20 mm	6.25 µg/mL (≈ 16.7 µM)	20 mm	28 mm	6.25 µg/mL (≈ 16.7 µM)	99%	6.25 µg/mL (≈ 16.7 µM)	6.25 µg/mL (≈ 16.7 µM)	22 mm
O=C(Nc1ccc(F)cc1)Nc1c(-c2cccc(F)c2)nc2ccccc2c1O	10 µg/mL (≈ 25.6 µM)	16 mm	6.25 µg/mL (≈ 16 µM)	20 mm	21 mm	6.25 µg/mL (≈ 16 µM)	95%	6.25 µg/mL (≈ 16 µM)	6.25 µg/mL (≈ 16 µM)	19 mm
COc1ccccc1Nc1nc2c(-c3ccc(F)cc3)nc3ccccc3c2o1	1 µg/mL (≈ 2.59 µM)	23 mm	6.25 µg/mL (≈ 16.2 µM)	22 mm	27 mm	6.25 µg/mL (≈ 16.2 µM)	99%	6.25 µg/mL (≈ 16.2 µM)	6.25 µg/mL (≈ 16.2 µM)	19 mm
CCCCCNc1nc2c(-c3cccc(F)c3)nc3ccccc3c2o1	10 µg/mL (≈ 28.6 µM)	12 mm	12.5 µg/mL (≈ 35.8 µM)	11 mm	24 mm	6.25 µg/mL (≈ 17.9 µM)	95%	12.5 µg/mL (≈ 35.8 µM)	12.5 µg/mL (≈ 35.8 µM)	14 mm
COc1ccccc1Nc1nc2c(-c3cccc(F)c3)nc3ccccc3c2o1	1 µg/mL (≈ 2.59 µM)	21 mm	6.25 µg/mL (≈ 16.2 µM)	21 mm	24 mm	6.25 µg/mL (≈ 16.2 µM)	99%	6.25 µg/mL (≈ 16.2 µM)	6.25 µg/mL (≈ 16.2 µM)	21 mm
COc1ccccc1NC(=O)Nc1c(-c2cccc(F)c2)nc2ccccc2c1O	1 µg/mL (≈ 2.48 µM)	19 mm	6.25 µg/mL (≈ 15.5 µM)	19 mm	22 mm	6.25 µg/mL (≈ 15.5 µM)	99%	6.25 µg/mL (≈ 15.5 µM)	6.25 µg/mL (≈ 15.5 µM)	18 mm
Fc1ccc(Nc2nc3c(-c4cccc(F)c4)nc4ccccc4c3o2)cc1	1 µg/mL (≈ 2.68 µM)	19 mm	6.25 µg/mL (≈ 16.7 µM)	22 mm	25 mm	6.25 µg/mL (≈ 16.7 µM)	99%	6.25 µg/mL (≈ 16.7 µM)	6.25 µg/mL (≈ 16.7 µM)	25 mm
COc1ccccc1NC(=O)Nc1c(-c2ccc(F)cc2)nc2ccccc2c1O	1 µg/mL (≈ 2.48 µM)	19 mm	6.25 µg/mL (≈ 15.5 µM)	17 mm	21 mm	6.25 µg/mL (≈ 15.5 µM)	99%	6.25 µg/mL (≈ 15.5 µM)	6.25 µg/mL (≈ 15.5 µM)	16 mm
CCCCCNC(=O)Nc1c(-c2ccc(F)cc2)nc2ccccc2c1O	> 100 µg/mL	<10 mm	50 µg/mL (≈ 136 µM)	<10 mm	20 mm	6.25 µg/mL (≈ 17 µM)	0%	50 µg/mL (≈ 136 µM)	50 µg/mL (≈ 136 µM)	<10 mm
O=C(NCc1ccccc1)Nc1c(-c2ccc(F)cc2)nc2ccccc2c1O	10 µg/mL (≈ 25.8 µM)	<10 mm	50 µg/mL (≈ 129 µM)	16 mm	<10 mm	50 µg/mL (≈ 129 µM)	95%	50 µg/mL (≈ 129 µM)	6.25 µg/mL (≈ 16.1 µM)	<10 mm
